Experimental data gathered from unrelated publications.
Target: Serine/threonine-protein kinase Nek4 (NEK4, Homo sapiens, UniProt P51957)

Compound | assay | test system | setting | endpoint | result
O=C(Nc1cnn(-c2csc(C(=O)NC3COC3)c2)c1)Nc1ccccc1Cl | enzyme activity, inhibitor | – | 5 µM | remaining activity | 109%
CC/C(=N\NC(=O)NCc1cccc(O)c1)c1ccc(O)c(C)c1O | enzyme activity, inhibitor | – | 0.1 µM | inhibition | -1.9%
CCCS(=O)(=O)Nc1ccc(F)c(C(=O)c2c[nH]c3ncc(-c4ccc(Cl)cc4)cc23)c1F | enzyme activity, inhibitor | – | 1 µM | inhibition | < 10%
COCCOc1nc(-c2ccc(Cl)nc2)nc2c1CN(C(=O)c1ncn3ccccc13)CC2 | cell-free assay, competition with immobilised ligand | – | 0.1 µM | remaining binding | 100%
CN(C)C1CCN(CC#Cc2nn(C3CCCC3)c3nc(NCc4ccccc4)ncc23)C1 (stereo not shown) | enzyme activity, inhibitor, FRET | – | 10 µM | inhibition | 12%
Cc1c(NC(=O)c2cc(C(N)=O)nc3cc(F)ccc23)c(C(F)(F)F)nn1Cc1ccc(C#N)cc1 | cell-free assay, competition with immobilised ligand | – | 1 µM | remaining binding | 92%
CN1CC(Oc2cnc(C#N)cc2-c2ccn3nc(NC(=O)C4CC4)cc3c2)C1 | enzyme activity, inhibitor | – | 1 µM | inhibition | 2%
COc1ccc2c(c1)O[C@@H](c1ccc(OC)c(OC)c1)C[C@H]2NC(=O)C1(c2ccc3c(c2)OC(F)(F)O3)CC1 | cell-free assay, competition with immobilised ligand | – | 1 µM | remaining binding | 75%
CCN1CCN(Cc2ccc(NC(=O)c3ccc(C)c(/C=C/c4cnc5[nH]ccc5c4OC)c3)cc2C(F)(F)F)CC1 | target engagement in cells, inhibitor, chemoproteomics | A-375 | 50 nM | inhibition | -31%
O=C1Nc2ccc(Cl)cc2C1=Cc1cc(Cl)c(O)c(Cl)c1 | cell-free assay | – | 0.5 µM | remaining signal | 88.2%
C[C@@]1(Cc2ccc(C#N)cc2)C(=O)N(c2cc(Cl)cc(Cl)c2)c2ncc(C(=O)NC3(c4nc(C5CCC5)no4)CC3)n21 | cell-free assay, competition with immobilised ligand | – | 1 µM | remaining binding | 12%
COc1cccc2c(NCc3ccccc3)nc(-n3c(N)nc4ccccc43)nc12 | target engagement in cells, inhibitor, chemoproteomics | – | 20 mM | inhibition | -7.4%
COc1cc2ncnc(Nc3ccc(Oc4ccccc4)cc3C)c2cc1OC | enzyme activity, inhibitor | – | 1 µM | inhibition | 1%
O=C(NCCCC1CCCCC1)c1ccc(CNC(=O)c2cnn(-c3ccccc3)c2C(F)(F)F)cc1 | cell-free assay, competition with immobilised ligand | – | 0.1 µM | remaining binding | 100%
CC(C)(C)c1nc2c(s1)c1nc(N)ncc1c1ccc(NS(=O)(=O)c3c(F)cccc3F)c(F)c12 | enzyme activity, inhibitor, radiometric | – | 1 µM | remaining activity | 96%
O=C1NC(=O)c2cc(Nc3ccc(F)cc3)c(Nc3ccc(F)cc3)cc21 | cell-free assay | – | 0.5 µM | remaining signal | 107%
CC(=O)N1CCC(c2ccc(C(=O)NC3=NCCN3)cc2C(F)(F)F)CC1 | cell-free assay, competition with immobilised ligand | – | 1 µM | remaining binding | 100%
N#CCCc1ccc2c(c1)-c1[nH]c3ccc([N+](=O)[O-])cc3c1CC(=O)N2 | cell-free assay | – | 0.5 µM | remaining signal | 104%
c1ccc(CNc2nc(N3CCOc4ccccc43)nc3c2CCCC3)cc1 | target engagement in cells, inhibitor, chemoproteomics | – | 20 mM | inhibition | -18.5%
